# Source: PubChem (several laboratories)
# proKLK7 act: activates the human kallikrein-7 zymogen | purified proKLK7, EDANS-DABCYL substrate fluorescence; 100% is mature enzyme control, 0% vehicle | activation, % at 7 µM | 0.9% of 370,000 active;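 active = activation above the mean of all tested compounds plus 3 SD, computed per campaign excluding outliers beyond control limits, cut at about 13% in these data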
# Target sequence (P49862 whole entry, looked up): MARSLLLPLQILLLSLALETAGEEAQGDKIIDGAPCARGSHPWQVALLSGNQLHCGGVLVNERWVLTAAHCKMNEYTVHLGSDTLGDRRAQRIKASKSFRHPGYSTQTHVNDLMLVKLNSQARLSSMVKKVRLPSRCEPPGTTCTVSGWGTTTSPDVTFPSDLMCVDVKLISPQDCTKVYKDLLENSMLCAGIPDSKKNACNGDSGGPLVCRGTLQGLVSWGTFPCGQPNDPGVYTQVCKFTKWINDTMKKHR
# CRFR2-BP ag: CRF-BP/CRF-R2 complex agonism; HEK293 CRF-R2/CRF-BP, calcium dye fluorescence (FLIPR); percent of saturating CRF peptide response; activation, % at 13.2 µM; 0.46% of 350,000 active; AID 588473;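 active = activation of at least 50%, plus an integration ratio under a set limit after plate pattern correction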;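 note: plate controls were neutral control wells without compound for no effect and CRF at EC100 for full effect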
# DDE Tn7 FP inh: disrupts Tn7 cyclic peptide binding to fibrin D-Dimer-E complex | AID 720508 | 0.13% of 370,000 active | inhibition, % at 8.3 µM | FP displacement of FITC-Tn7 peptide from fibrin DD(E); 0% = median of compound wells per plate;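 active = inhibition above the mean of compounds falling within the control limits plus 3 SD of them, cut at about 14% in these data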;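 note: 0% = plate median of compound wells and 100% = 10 µM Aha-Tn7 peptide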
#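 Assay system: Fibrin-DD(E) protein isolated from polymerized human fibrin clots; read-out basis: percent inhibition; medium: Tris/NaCl/CaCl2 buffer, pH 7.8; signal: FP measurement; incubation: 10 min plus 3 h, room temperature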
# Tn6 DDE FP: inhibitors of Tn6 peptide binding to human fibrin DD(E); 0.21% of 370,000 active; inhibition, % at 8.3 µM; P02675; Fibrin DD(E) TRITC-Tn6 fluorescence polarization displacement;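 active = inhibition above a per-campaign cutoff: mean of compounds within control limits plus 3 SD, cut at about 15% in these data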;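 note: 0% = median of all compound wells on the plate and 100% = blocking peptide control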
# CRFBP-R2 block: blocks CRF-induced signaling of the CRF-BP/CRF-R2 complex; HEK293 CRF-R2/CRF-BP, CRF-induced calcium fluorescence; inhibition, % at 11.8 µM; 0.59% of 350,000 active;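 active = inhibition of the ligand-induced calcium signal above about 50% at the single tested concentration, limit read from the data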
# NRP1-CendR mod: NRP-1/CendR interaction modulation; 0.85% of 360,000 active; inhibition, % at 25 µM; FAM-RPARPAR peptide binding to NRP-1, fluorescence polarization; O14786;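 active = inhibition or corrected inhibition above about 18%, plus a signal ratio from 0.5 to 1.5, limit read from the data, passing the limit was not always enough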
# KLK7 act conf: confirmation of human kallikrein-7 zymogen activators; shares compounds with proKLK7 act; purified proKLK7, EDANS-DABCYL substrate fluorescence; scaled: vehicle 0, mature enzyme 100; activation, % at 7 µM; 68% of 3,200 active; AID 686949;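 active = activation, as change over the incubation, above the mean of all tested compounds plus 3 SD, cut at about 13% in these data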
# EDANS interfere: counter-screen for kallikrein-7 activators: EDANS-DABCYL optical interference; shares compounds with proKLK7 act; EDANS-DABCYL substrate fluorescence interference, no enzyme, 4 h; solvent 0%, active enzyme control 100%; activation, % at 7 µM; 80% of 3,200 active; AID 686952;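 active = activation above the all-compound mean plus 3 SD, ignoring values outside control-based bounds, cut at about 4.8% in these data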;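 note: value is the 4 h activation minus the activation read at time zero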
# EDANS interf: EDANS fluorescence interference in dose response, no enzyme. shares compounds with proKLK7 act. EDANS-DABCYL peptide fluorescence interference. EC50, µM. 20% of 250 active. AID 720493;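 active = compounds that raise the fluorescence signal in this interference counterscreen, with EC50 at or below 10 µM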;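 note: intact quenched peptide substrate alone read at 355 nm excitation and 520 nm emission; signal is fluorescence gain from T0 to T4 after four hours at room temperature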
# Numbers without * were called inactive; . = not tested or not shown. An excerpt weighted towards active compounds, which were near 2.9% of everything screened.
SMILES,proKLK7 act,CRFR2-BP ag,DDE Tn7 FP inh,Tn6 DDE FP,CRFBP-R2 block,NRP1-CendR mod,KLK7 act conf,EDANS interfere,others
CN1CC=C(c2ccccc2)N(c2ccc(Br)cc2)C1=O,1,.,10,1,.,.,.,.,
CCOC(=O)N1CCN(C2=Nc3cccc4cccc2c34)CC1,55*,6,1,8,0,1,18*,28*,
COc1cccc(CNC(=O)C2CCC(CNS(=O)(=O)c3cccc4cccnc34)CC2)c1OC (stereo not drawn),0,.,10,12,.,.,.,.,
COc1ccc(C(=O)Nc2cccc(NC(=O)c3cccs3)c2)cc1OC,35*,-3,-7,2,-4,16,22*,29*,
CCC(N=c1cc(-c2ccc(OC)c(OC)c2)oc2ccc(C)cc12)C(=O)O (stereo not drawn),19*,0,-3,1,10,4,29*,26*,
COCCn1nnnc1C(c1cc2cccc(C)c2[nH]c1=O)N1CCN(c2ccccc2F)CC1 (stereo not drawn),20*,-3,5,0,-13,-6,17*,17*,
CC1(C)C=Cc2ccc(O)c(C(=O)/C=C/c3ccccc3)c2O1,.,.,0,3,.,.,.,.,
Nc1ncnc2c1ncn2[C@@H]1O[C@H](C(=O)N[C@@H](CCc2ccccc2)C(=O)N2CCN(CC(=O)N3CCCC3)CC2)[C@@H](O)[C@H]1O,0,.,-4,8,.,.,.,.,
Cc1ccc(-c2cc(C(=O)N3CC(C)OC(C)C3)c3ccccc3n2)o1 (stereo not drawn),46*,0,-4,-5,3,-8,65*,66*,
COc1ccccc1CCn1cnc2c3cc(C)ccc3n(C)c2c1=O,-1,0,-2,-4,-2,2,.,.,
COc1ccc(OC)c(S(=O)(=O)N/N=C\c2ccc3c(c2)OCO3)c1,0,0,-3,-2,4,-2,.,.,
CCC(C)Cn1cnc2c(SCc3ccccc3F)nc(N)nc21 (stereo not drawn),0,-4,-2,2,3,-7,.,.,
COc1cc(C)cc(C(=O)C=Cc2ccccc2)c1O,14*,-3,-8,-10,-8,5,9,11*,
CS(=O)(=O)N1c2ccccc2C[C@H]1Cc1cc2ccccc2o1,.,.,-6,-1,.,.,.,.,
O=C(c1ccc(Cl)cc1)N1CCC(Oc2cccnc2)CC1,0,.,-2,5,.,.,.,.,
O=c1nc2n(CCO)c3ccccc3cc-2c(=O)[nH]1,18*,3,-1,6,-20,8,48*,54*,
COc1cc2c(cc1OC)C(c1ccccc1)N(Cc1ccc(S(=O)(=O)NC(=O)c3ccco3)cc1)CC2 (stereo not drawn),29*,.,-1,3,.,-18,5,7.1*,
CCc1cc2c(=O)c(-c3ccc4c(c3)OCO4)coc2c(CN(C)C)c1O,8,-1,6,1,10,-2,.,.,
O=S1(=O)c2ccc(N3CCSCC3)cc2Oc2ccccc2CN1Cc1cn(Cc2ccc(Cl)cc2)nn1,0,.,5,0,.,.,.,.,
C=CCN=C1NC(CCc2ccccc2)C(C(=O)OC)=C(C)N1C (stereo not drawn),0,.,7,-8,.,.,.,.,
C[C@H](CO)N1C[C@H](C)[C@@H](CN(C)S(=O)(=O)c2cccs2)Oc2ccc(NC(=O)Nc3ccccc3)cc2C1=O,1,-1,0,-6,10,0,.,.,
CSc1ccc(C2Nc3cccc4cccc(c34)N2)cc1,0,-2,-4,0,11,12,.,.,
O=c1[nH]c(N2CCOCC2)cc2ccccc12,34*,-2,2,-2,-1,15,20*,-7,EDANS interf=>70
